According to paper PMC10249145 (Cardiovascular & hematological agents in medicinal chemistry, 2023):
Where a name gives a salt, the structure may show the parent alone.

Key:
human FXIIa = target: T1, human FXIIa (Homo sapiens, UniProt P00748); assay: Direct inhibition of human FXIIa, chromogenic substrate hydrolysis assay; assay type: biochemical; conditions: for IC50: Tris-HCl buffer pH 7.4, 37 °C; for IC50 / DeltaY (efficacy of inhibition) / HS (Hill slope): ± 1 S.E.; for DeltaY (efficacy of inhibition) / HS (Hill slope): pH 7.4, 37 °C; for decrease in the inhibition potency: FXIIa IC50 relative to inhibitor 1
T1 sequence (P00748 20-615): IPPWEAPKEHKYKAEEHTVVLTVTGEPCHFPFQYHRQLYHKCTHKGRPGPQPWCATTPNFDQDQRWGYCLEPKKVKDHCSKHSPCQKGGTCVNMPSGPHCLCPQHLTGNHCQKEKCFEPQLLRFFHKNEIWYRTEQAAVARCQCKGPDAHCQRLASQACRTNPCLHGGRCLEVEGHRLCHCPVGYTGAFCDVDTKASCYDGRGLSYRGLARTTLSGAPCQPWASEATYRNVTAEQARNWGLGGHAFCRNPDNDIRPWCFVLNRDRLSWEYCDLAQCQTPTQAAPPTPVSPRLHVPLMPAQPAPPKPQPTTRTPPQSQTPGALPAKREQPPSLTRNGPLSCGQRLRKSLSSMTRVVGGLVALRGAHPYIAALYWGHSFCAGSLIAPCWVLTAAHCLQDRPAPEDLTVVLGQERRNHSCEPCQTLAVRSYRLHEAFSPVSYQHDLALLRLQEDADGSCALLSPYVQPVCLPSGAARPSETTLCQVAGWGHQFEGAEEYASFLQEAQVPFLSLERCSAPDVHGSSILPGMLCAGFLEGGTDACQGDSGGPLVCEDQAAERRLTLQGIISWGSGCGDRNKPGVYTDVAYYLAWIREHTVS
Method in brief: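 Human FXIIa (stock 200 nM) was preincubated for 5 min with test compound or vehicle in Tris-HCl pH 7.4 with NaCl, 2.5 mM CaCl2, 0.1% PEG8000 and 0.02% Tween80 at 37 °C. Spectrozyme FXIIa (stock 5 mM) was then added. Twelve in-well concentrations (500–0.0025 μM) were tested. Residual activity was taken from the initial A405 rate, and a logistic fit gave IC50, efficacy and Hill slope (±1 S.E.).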

human plasma [1] = conditions: normal human plasma, positive controls; cited from earlier work
human plasma [2] = conditions: normal human plasma, positive controls; cited from earlier work; remark: listed apart in the source

Compound | IC50 (human FXIIa; human FXIIa) [µM] | DeltaY (efficacy of inhibition) (human FXIIa; human FXIIa) [%] | HS (Hill slope) (human FXIIa; human FXIIa) | APTT (EC×1.5) (human plasma [1]) | PT (EC×1.5) (human plasma [2]) [µM] | decrease in the inhibition potency (human FXIIa) | IC50 (human FXIIa; IC50, human FXIIa) [µM]
CNC(=O)c1nc(N)n(C(=O)c2ccc(C(C)(C)C)cc2)n1 [Inhibitor 5, 5-amino-1-(4-(tert-butyl)benzoyl)-N-methyl-1-1H-1,2,4-triazole-3-carboxamide] | 340 ± 30.5 | 103 ± 5 | 1.26 ± 0.27 |  |  |  | 
CC1CNc2c(cccc2S(=O)(=O)N[C@@H](CCCNC(=N)N)C(=O)N2CC[C@@H](C)C[C@@H]2C(=O)O)C1 (stereo partly shown) [Argatroban HCl] |  |  |  | ~0.19 μM^b | ~0.13 |  | 
COC(=O)c1nc(N)n(C(=O)c2ccccc2)n1 [Inhibitor 2, Methyl 5-amino-1-benzoyl-1H-1,2,4-triazole-3-carboxylate] |  | 92.2 ± 3.1 | 1.09 ± 0.14 |  |  | ~ 2.2 fold | 
CC(C)(C)c1ccc(C(=O)n2ncnc2N)cc1 [Inhibitor 3, (5-amino-1H-1,2,4-triazol-1-yl)(4-(tert-butyl)phenyl)methanone] |  | 82.1 ± 8.1 | 1.37 ± 0.69 |  |  | 77.5 fold | 
O=C(NC[C@H]1CN(c2ccc(N3CCOCC3=O)cc2)C(=O)O1)c1ccc(Cl)s1 [Rivaroxaban] |  |  |  | ~0.06 µM | ~0.08 |  | 
CC(C)(C)c1ccc(C(=O)n2nc(C(=O)O)nc2N)cc1 [Inhibitor 4, 5-amino-1-(4-(tert-butyl)benzoyl)-1H-1,2,4-triazole-3-carboxylic acid] |  | 122.4 ± 23.4 | 1.05 ± 0.55 |  |  |  | 699
